What was measured:
Leishmania donovani = assay: Antileishmanial activity against Leishmania donovani promastigotes assessed as parasite growth inhibition incubated for 72 hrs by alamar blue staining based assay; assay type: functional, organism-based
In short: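 L. donovani S1 Sudan strain promastigotes were grown at 26 °C in RPMI-1640 (no bicarbonate or pyruvate) with 10% FBS. Compound dilutions were added to cultures at 2 × 10⁶ cells per mL, at final 40, 8 and 1.6 μg mL⁻¹ (footnote: at least six concentrations, each in duplicate). Incubation was 72 h at 26 °C, with Alamar blue read-out. IC50 came from non-linear logistic regression. Experiments were run in triplicate.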

[1] = Selectivity index, ratio of IC50 for African green monkey Vero cells to IC50 for Plasmodium falciparum D6; assay type: toxicity, cell-based; details: read-out: Ratio IC50
In short: (§1)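 SI = Vero IC50 (Neutral Red, 48 h) divided by P. falciparum IC50. Parasite IC50 was from asynchronous D6 or W2 cultures (2% hematocrit, 2% parasitemia), with DMSO-dissolved compounds diluted in RPMI-1640. Incubation was 48 h at 37 °C under 90% N₂/5% CO₂/5% O₂, with growth read by pLDH activity (Malstat). Chloroquine and artemisinin were positive controls.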

[2] = Cytotoxicity against African green monkey Vero cells incubated for 48 hrs by Neutral Red assay; assay type: toxicity, cell-based, Chlorocebus sabaeus
In short: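 Vero cells were maintained in RPMI with 10% heat-inactivated FCS, 0.15% NaHCO₃ and penicillin/streptomycin at 37 °C under 5% CO₂. Confluent monolayers were exposed to various concentrations up to a maximum of 4.75 μg mL⁻¹ for 48 h at 37 °C. Viability was read by Neutral Red uptake, with DMSO as negative control. IC50 was taken from the concentration–response curve.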

Plasmodium falciparum [3] = assay: Antimalarial activity against chloroquine-sensitive Plasmodium falciparum D6 assessed as parasite growth inhibition incubated for 48 hrs by LDH assay; assay type: functional, organism-based; details: D6, 48 h
In short: (§2)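 Asynchronous P. falciparum cultures (2% hematocrit, 2% parasitemia) were exposed to DMSO-dissolved compound dilutions in RPMI-1640. They were held at 37 °C for 48 h in a humidified chamber under 90% N2/5% CO2/5% O2. Growth was read as pLDH activity with Malstat reagent, with medium, RBC and DMSO controls. IC50 came from non-linear logistic dose-response regression, in triplicate.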

Plasmodium falciparum [4] = assay: Antimalarial activity against chloroquine-resistant Plasmodium falciparum W2 assessed as parasite growth inhibition incubated for 48 hrs by LDH assay; assay type: functional, organism-based; details: W2, 48 h; in short: as §2
[5] = Selectivity index, ratio of IC50 for African green monkey Vero cells to IC50 for Plasmodium falciparum W2; assay type: toxicity, cell-based; details: read-out: Ratio IC50; in short: as §1
Plasmodium falciparum [6] = assay: Antiparasitic activity against chloroquine-resistant Plasmodium falciparum W2 infected in red blood cells assessed as inhibition of parasite growth by HRP2 assay; assay type: functional, organism-based, Red blood cell; details: W2, Erythrocyte

Row | Structure (SMILES) | IC50 (Leishmania donovani) [µM] | selectivity ratio [1] | IC50 at 48 h [2] [µM] | IC50 (Plasmodium falciparum [3]) [µM] | IC50 (Plasmodium falciparum [4]) [µM] | selectivity ratio [5] | IC50 (Plasmodium falciparum [6]) [µM]
1 | O=C(O)c1cn(Cc2ccccc2)nn1 | 18.7 |  |  |  |  |  | 
2 | CCCCCCCCn1cc(CO)nn1 |  | > 1.7 | > 22.5 | 13.3 | 6.63 | > 3.39 | 
3 | CC(C)=CCC/C(C)=C/CC/C(C)=C/Cn1cc(CO)nn1 | 56 |  |  |  |  |  | 
4 | CCCc1cn(CCCc2ccccc2)nn1 |  | > 1.36 | > 20.7 | 15.3 | 11.3 | > 1.83 | 
5 | C[C@@H]1CC[C@H]2[C@@H](C)C(=O)O[C@@H]3O[C@@]4(C)CC[C@@H]1[C@]32OO4 [ARTEMISININ] |  | > 179 |  |  |  | > 179 | 
6 | CC(C)=CCC/C(C)=C/CC/C(C)=C\Cn1cc(CO)nn1 | 59.3 |  |  |  |  |  | 
7 | CC(C)=CCC/C(C)=C/CC/C(C)=C/Cn1cc(C(C)O)nn1 (stereo not drawn) | 56.7 |  |  |  |  |  | 
8 | CCCCCCCCc1cn(C/C=C/c2ccccc2)nn1 |  | > 1.48 | > 16 | 10.8 | 10.1 | > 1.58 | 
9 | CC(C)=CCC/C(C)=C/CC/C(C)=C/Cn1cc(C(C)(C)O)nn1 | 48.3 | > 6.09 | > 14.3 | 2.35 | 1.99 | > 7.2 | 
10 | CC(C)=CCC/C(C)=C/CC/C(C)=C\Cn1cc(C(C)(C)O)nn1 | 63.4 |  |  |  |  |  | 
11 | O=Cn1cc(-c2ccnc3cc(Cl)ccc23)nn1 |  |  |  |  |  |  | 1.4
12 | CC(C)=CCC/C(C)=C/CC/C(C)=C\Cn1cc(C(C)O)nn1 (stereo not drawn) | 59.9 |  |  |  |  |  | 
13 | c1ccc(CCCn2cc(-c3ccccc3)nn2)cc1 | 68.4 |  |  |  |  |  | 
14 | C(=C\c1ccccc1)/Cn1cc(-c2ccccc2)nn1 |  | > 1.58 | > 18.2 | 11.5 | 13 | > 1.4 | 
15 | CC(C)=CCC/C(C)=C/CC/C(C)=C/Cn1cc(CCO)nn1 | 63 |  |  |  |  |  | 
16 | CCCc1cn(C/C=C/c2ccccc2)nn1 |  | < 1 | > 20.9 | 20.9 | 22 | < 1 | 
17 | CC(C)=CCC/C(C)=C/CC/C(C)=C\Cn1cc(CCO)nn1 | 63 | > 5.46 | > 15 | 2.74 | 2.05 | > 7.31 | 
18 | CCCCCc1cn(C/C=C(\C)CC/C=C(\C)CCC=C(C)C)nn1 |  | > 3.96 | > 13.8 | 3.49 | 6.69 | > 2.07 | 
19 | CCCCCCCCc1cn(Cc2ccccc2)nn1 | 22.1 |  |  |  |  |  | 
20 | COC(=O)c1cn(CC=C(C)C)nn1 |  | > 1 | > 24.3 | 24.3 | 23.1 | 1.06 | 
21 | CCCCCc1cn(CCCc2ccccc2)nn1 |  | > 1.13 | > 18.5 | 16.3 | 10.9 | > 1.7 | 
22 | c1ccc(Cn2cc(-c3ccccc3)nn2)cc1 | 85 |  |  |  |  |  | 
23 | CCOC(=O)Cn1cc(C(=O)OC)nn1 |  | > 1.7 | > 20.9 | 12.3 | 12.3 | > 1.7 | 
24 | CCCCCCCCCCn1cc(C(=O)OC)nn1 | 78.5 | > 1.58 | > 17.8 | 11.2 | 6.73 | > 2.64 | 
25 | CCCCCc1cn(C/C=C/c2ccccc2)nn1 | 74.4 |  |  |  |  |  | 
26 | COC(=O)c1cn(Cc2ccccc2)nn1 | 92.1 |  |  |  |  |  | 
27 | CCCCCCCCCCc1cn(Cc2ccccc2)nn1 |  | > 1.44 | > 15.9 | 11 | 10.7 | > 1.48 | 

— ChEMBL document CHEMBL5360535, “Expanding the scope of novel 1,2,3-triazole derivatives as new antiparasitic drug candidates” (RSC Med Chem, 2023)
